Results from ChEMBL document CHEMBL1151922, “Structure-activity relationships of 3,5-disubstituted benzamides as glucokinase activators with potent in vivo efficacy” (Bioorg Med Chem, 2009).
Activity calls are given as the source filed them. The rule behind the calls is not given here.

What was measured:
Hexokinase-4 [1] = molecular target: T1, Hexokinase-4 (Homo sapiens, UniProt P35557); assay: Activation of flag-tagged human recombinant liver glucokinase expressed in Escherichia coli by glucose-6-phosphate dehydrogenase coupled continuous spectrophotometric assay in presence of 2.5 mM glucose
T1 sequence (P35557 whole entry): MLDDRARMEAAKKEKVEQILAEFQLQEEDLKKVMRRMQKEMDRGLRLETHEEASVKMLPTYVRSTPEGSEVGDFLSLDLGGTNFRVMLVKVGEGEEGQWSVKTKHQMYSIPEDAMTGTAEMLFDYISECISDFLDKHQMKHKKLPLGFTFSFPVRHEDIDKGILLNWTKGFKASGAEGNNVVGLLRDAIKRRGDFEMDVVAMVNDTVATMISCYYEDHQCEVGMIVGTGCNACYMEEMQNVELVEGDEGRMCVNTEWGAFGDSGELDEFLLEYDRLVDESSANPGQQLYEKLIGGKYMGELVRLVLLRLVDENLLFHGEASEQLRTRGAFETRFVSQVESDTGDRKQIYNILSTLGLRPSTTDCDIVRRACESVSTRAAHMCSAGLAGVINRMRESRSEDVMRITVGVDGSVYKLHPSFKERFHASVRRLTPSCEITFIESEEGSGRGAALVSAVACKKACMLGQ

Hexokinase-4 [2] = molecular target: T1, Hexokinase-4; assay: Activation of flag-tagged human recombinant liver glucokinase expressed in Escherichia coli by glucose-6-phosphate dehydrogenase coupled continuous spectrophotometric assay in presence of 10 mM glucose
[3] = Octanol-water distribution coefficient, log D at pH 7.4 by HPLC-MS analysis
[4] = Solubility in water at pH 7.4 by HPLC-UV method
Mus musculus [5] = assay: Glucose lowering effect in normal-fed ICR mouse assessed as decrease in blood glucose AUC level at 3 mg/kg, po; assay type: functional, organism-based; parameters: dose 3 mg/kg
In short: (§1)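 Male ICR mice aged ten to eleven weeks, fed ad libitum, given a single oral dose suspended in 0.5% methylcellulose; vehicle alone served as control. Blood glucose was measured immediately before dosing and at 0.5, 1, 1.5, 2, 3 and 4 h afterwards.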

Mus musculus [6] = assay: Glucose lowering effect in normal-fed ICR mouse assessed as decrease in blood glucose AUC level at 10 mg/kg, po; assay type: functional, organism-based; parameters: dose 10 mg/kg; in short: as §1
Mus musculus [7] = assay: Glucose lowering effect in high-fat diet mouse assessed as decrease in blood glucose level at 3 mg/kg, po; assay type: functional, organism-based; parameters: dose 3 mg/kg
In short: (§2)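 Male high-fat-diet mice aged forty-one weeks, fed freely, dosed orally in 0.5% methylcellulose vehicle against a vehicle-only group. Blood glucose was sampled just before dosing and at 1, 2, 4 and 6 h after.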

Mus musculus [8] = assay: Glucose lowering effect in high-fat diet mouse assessed as decrease in blood glucose level at 10 mg/kg, po; assay type: functional, organism-based; parameters: dose 10 mg/kg; in short: as §2
Mus musculus [9] = assay: Glucose lowering effect in high-fat diet mouse assessed as decrease in blood glucose AUC level at 3 mg/kg, po; assay type: functional, organism-based; parameters: dose 3 mg/kg; in short: as §2
Mus musculus [10] = assay: Glucose lowering effect in high-fat diet mouse assessed as decrease in blood glucose AUC level at 10 mg/kg, po; assay type: functional, organism-based; parameters: dose 10 mg/kg; in short: as §2
Mus musculus [11] = assay: Glucose lowering effect in KKAy mouse assessed as decrease in blood glucose level at 10 mg/kg, po; assay type: functional, organism-based; parameters: dose 10 mg/kg
In short: (§3)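 Male KKAy mice aged nine weeks, fasted 4 h beforehand, given a single oral dose in 0.5% methylcellulose vehicle, with a vehicle-only control group. Blood glucose was read just before dosing and at 0.5, 1, 2 and 4 h afterwards.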

Mus musculus [12] = assay: Glucose lowering effect in KKAy mouse assessed as decrease in blood glucose level at 30 mg/kg, po; assay type: functional, organism-based; parameters: dose 30 mg/kg; in short: as §3
Mus musculus [13] = assay: Glucose lowering effect in KKAy mouse assessed as decrease in blood glucose AUC level at 10 mg/kg, po; assay type: functional, organism-based; parameters: dose 10 mg/kg; in short: as §3
Mus musculus [14] = assay: Glucose lowering effect in KKAy mouse assessed as decrease in blood glucose AUC level at 30 mg/kg, po; assay type: functional, organism-based; parameters: dose 30 mg/kg; in short: as §3
[15] = AUC (0 to infinity) in Sprague-Dawley rat at 1 mg/kg, iv; assay type: ADME, organism-based; parameters: time infinity, dose 1 mg/kg, route intravenous; conditions: plasma
[16] = Plasma clearance in Sprague-Dawley rat at 1 mg/kg, iv; assay type: ADME, organism-based; parameters: dose 1 mg/kg, route intravenous
[17] = Half life in Sprague-Dawley rat at 1 mg/kg, iv; assay type: ADME, organism-based; parameters: dose 1 mg/kg, route intravenous; conditions: in vivo
[18] = Volume of distribution at steady state in Sprague-Dawley rat at 1 mg/kg, iv; assay type: ADME, organism-based; parameters: dose 1 mg/kg, route intravenous; conditions: in vivo, read-out: Vdss
[19] = AUC (0 to infinity) in Sprague-Dawley rat at 3 mg/kg, po; assay type: ADME, organism-based; parameters: dose 3 mg/kg, route oral, time infinity; conditions: plasma
[20] = Cmax in Sprague-Dawley rat at 3 mg/kg, po; assay type: ADME, organism-based; parameters: dose 3 mg/kg, route oral; conditions: in vivo
[21] = Tmax in Sprague-Dawley rat at 3 mg/kg, po; assay type: ADME, organism-based; parameters: dose 3 mg/kg, route oral; conditions: in vivo
[22] = Oral bioavailability in Sprague-Dawley rat at 3 mg/kg; assay type: ADME, organism-based; conditions: in vivo
[23] = AUC (0 to infinity) in Beagle dog at 0.3 mg/kg, iv; assay type: ADME, organism-based, Canis lupus familiaris; parameters: time infinity, dose 0.3 mg/kg, route intravenous; conditions: plasma
[24] = Plasma clearance in Beagle dog at 0.3 mg/kg, iv; assay type: ADME, organism-based, Canis lupus familiaris; parameters: dose 0.3 mg/kg, route intravenous
[25] = Half life in Beagle dog at 0.3 mg/kg, iv; assay type: ADME, organism-based, Canis lupus familiaris; parameters: dose 0.3 mg/kg, route intravenous; conditions: in vivo
[26] = Volume of distribution at steady state in Beagle dog at 0.3 mg/kg, iv; assay type: ADME, organism-based, Canis lupus familiaris; parameters: dose 0.3 mg/kg, route intravenous; conditions: in vivo, read-out: Vdss
[27] = Cmax in Beagle dog at 1 mg/kg, po; assay type: ADME, organism-based, Canis lupus familiaris; parameters: dose 1 mg/kg, route oral; conditions: in vivo
[28] = Tmax in Beagle dog at 1 mg/kg, po; assay type: ADME, organism-based, Canis lupus familiaris; parameters: dose 1 mg/kg, route oral; conditions: in vivo
[29] = Oral bioavailability in Beagle dog at 1 mg/kg; assay type: ADME, organism-based, Canis lupus familiaris; conditions: in vivo
[30] = AUC (0 to infinity) in Beagle dog at 1 mg/kg, po; assay type: ADME, organism-based, Canis lupus familiaris; parameters: dose 1 mg/kg, route oral, time infinity; conditions: plasma

## CS(=O)(=O)c1ccc(Oc2cc(O[C@H]3CCC[C@@H]3O)cc(C(=O)Nc3nccs3)c2)cc1 (stereo in doubt)
Hexokinase-4 [1]
  EC50: 280 nM
Hexokinase-4 [2]
  EC50: 170 nM

## CS(=O)(=O)c1ccc(Oc2cc(OC3CCNC3)cc(C(=O)Nc3nccs3)c2)cc1 (racemic)
Hexokinase-4 [1]
  EC50: 18000 nM
Hexokinase-4 [2]
  EC50: 4200 nM

## CS(=O)(=O)c1ccc(Oc2cc(OC3CCOC3)cc(C(=O)Nc3nccs3)c2)cc1 (racemic)
[3]
  logD: 4.2

## COCC(C)Oc1cc(Oc2ccc(S(C)(=O)=O)cc2)cc(C(=O)Nc2nccs2)c1 (racemic)
Hexokinase-4 [1]
  EC50: 190 nM
Hexokinase-4 [2]
  EC50: 70 nM
[3]
  logD: 4

## CS(=O)(=O)c1ccc(Oc2cc(O[C@H]3CCC[C@@H]3O)cc(C(=O)Nc3nccs3)c2)cc1 (stereo in doubt; 6j)
Hexokinase-4 [1]
  EC50: 160 nM
Hexokinase-4 [2]
  EC50: 90 nM

## CC(CN(C)C)Oc1cc(Oc2ccc(S(C)(=O)=O)cc2)cc(C(=O)Nc2nccs2)c1 (racemic)
Hexokinase-4 [1]
  EC50: 12000 nM
Hexokinase-4 [2]
  EC50: 2600 nM

## CC(CCO)Oc1cc(Oc2ccc(S(C)(=O)=O)cc2)cc(C(=O)Nc2nccs2)c1 (racemic)
Hexokinase-4 [1]
  EC50: 150 nM
Hexokinase-4 [2]
  EC50: 60 nM
[3]
  logD: 3.4

## CS(=O)(=O)c1ccc(Oc2cc(OCCO)cc(C(=O)Nc3nccs3)c2)cc1
Hexokinase-4 [1]
  EC50: 780 nM
Hexokinase-4 [2]
  EC50: 200 nM
[3]
  logD: 2.4

## CS(=O)(=O)c1ccc(Oc2cc(OC(CO)C(F)(F)F)cc(C(=O)Nc3nccs3)c2)cc1 (racemic)
Hexokinase-4 [1]
  EC50: 790 nM
Hexokinase-4 [2]
  EC50: 240 nM
[3]
  logD: > 4

## CC(C)Oc1cc(Oc2ccc(S(C)(=O)=O)cc2)cc(C(=O)Nc2nccs2)c1
Hexokinase-4 [1]
  EC50: 170 nM
Hexokinase-4 [2]
  EC50: 60 nM
[3]
  logD: > 5

## Cc1csc(NC(=O)c2cc(Oc3ccc(S(C)(=O)=O)cc3)cc(OC(C)C(=O)O)c2)n1 (racemic)
Hexokinase-4 [1]
  EC50: 30000 nM
Hexokinase-4 [2]
  EC50: 7400 nM

## Cn1cnnc1Sc1ccc(N)c(C(=O)Nc2nccs2)c1
Hexokinase-4 [1]
  EC50: 420 nM
Hexokinase-4 [2]
  EC50: 140 nM

## CS(=O)(=O)c1ccc(Oc2cc(O[C@H]3CCC[C@H]3O)cc(C(=O)Nc3nccs3)c2)cc1
Hexokinase-4 [1]
  EC50: 260 nM
Hexokinase-4 [2]
  EC50: 110 nM

## CS(=O)(=O)c1ccc(Oc2cc(O[C@@H]3CCC[C@H]3O)cc(C(=O)Nc3nccs3)c2)cc1
Hexokinase-4 [1]
  EC50: 3700 nM
Hexokinase-4 [2]
  EC50: 1600 nM

## CS(=O)(=O)c1ccc(Oc2cc(O[C@@H]3CCOC3)cc(C(=O)Nc3nccs3)c2)cc1
Hexokinase-4 [1]
  EC50: 1800 nM
Hexokinase-4 [2]
  EC50: 300 nM

## Cc1csc(NC(=O)c2cc(Oc3ccc(S(C)(=O)=O)cc3)cc(OC(C)C)c2)n1
[4]
  solubility: < 0.1 µg/mL
[3]
  logD: > 5
Mus musculus [5]
  Activity: inactive
Mus musculus [6]
  Activity: inactive

## CS(=O)(=O)c1ccc(Oc2cc(O[C@H]3CCC[C@H]3O)cc(C(=O)Nc3nccs3)c2)cc1 (racemic)
Hexokinase-4 [1]
  EC50: 460 nM
Hexokinase-4 [2]
  EC50: 120 nM
[3]
  logD: 3.4

## CS(=O)(=O)c1ccc(Oc2cc(OC3CCCC3)cc(C(=O)Nc3nccs3)c2)cc1
Hexokinase-4 [1]
  EC50: 490 nM
Hexokinase-4 [2]
  EC50: 240 nM
[3]
  logD: > 5

## CN1CCC(Oc2cc(Oc3ccc(S(C)(=O)=O)cc3)cc(C(=O)Nc3nccs3)c2)C1 (racemic)
Hexokinase-4 [1]
  EC50: 24000 nM
Hexokinase-4 [2]
  EC50: 7300 nM

## C[C@@H](CO)Oc1cc(Oc2ccc(S(C)(=O)=O)cc2)cc(C(=O)Nc2nccs2)c1
Mus musculus [5]
  Activity: Active
Mus musculus [6]
  Activity: Active
Mus musculus [7]
  Activity: Active
Mus musculus [8]
  Activity: Active
Mus musculus [9]
  Activity: Active
Mus musculus [10]
  Activity: Active
Mus musculus [11]
  Activity: Active
Mus musculus [12]
  Activity: Active
Mus musculus [13]
  Activity: Active
Mus musculus [14]
  Activity: Active
[15]
  AUC(0-inf): 10 µM·h
[16]
  clearance: 3.9 mL/min/kg
[17]
  half-life: 1.3 h
[18]
  Vd: 0.19 L/kg
[19]
  AUC(0-inf): 12 µM·h
[20]
  Cmax: 3400 nM
[21]
  Tmax: 0.3 h
[22]
  bioavailability: 33%
[23]
  AUC(0-inf): 2.4 µM·h
[24]
  clearance: 4.6 mL/min/kg
[25]
  half-life: 5.4 h
[26]
  Vd: 1.56 L/kg
[27]
  Cmax: 800 nM
[28]
  Tmax: 1.2 h
[29]
  bioavailability: 57%
[30]
  AUC(0-inf): 4.6 µM·h

## CC(C)C(CO)Oc1cc(Oc2ccc(S(C)(=O)=O)cc2)cc(C(=O)Nc2nccs2)c1 (racemic)
Hexokinase-4 [1]
  EC50: 360 nM
Hexokinase-4 [2]
  EC50: 200 nM
[3]
  logD: > 4

## CS(=O)(=O)c1ccc(Oc2cc(O[C@@H]3CCC[C@@H]3O)cc(C(=O)Nc3nccs3)c2)cc1
Hexokinase-4 [1]
  EC50: 3400 nM
Hexokinase-4 [2]
  EC50: 1200 nM

## CCC(COC)Oc1cc(Oc2ccc(S(C)(=O)=O)cc2)cc(C(=O)Nc2nccs2)c1 (racemic)
Hexokinase-4 [1]
  EC50: 190 nM
Hexokinase-4 [2]
  EC50: 60 nM
[3]
  logD: > 5

## COCC(COC)Oc1cc(Oc2ccc(S(C)(=O)=O)cc2)cc(C(=O)Nc2nccs2)c1
Hexokinase-4 [1]
  EC50: 610 nM
Hexokinase-4 [2]
  EC50: 120 nM
[3]
  logD: > 4

## CS(=O)(=O)c1ccc(Oc2cc(OC3CCOCC3)cc(C(=O)Nc3nccs3)c2)cc1
Hexokinase-4 [1]
  EC50: 460 nM
Hexokinase-4 [2]
  EC50: 120 nM
[3]
  logD: 4.1

## CS(=O)(=O)c1ccc(Oc2cc(O[C@H]3CCOC3)cc(C(=O)Nc3nccs3)c2)cc1
Hexokinase-4 [1]
  EC50: 190 nM
Hexokinase-4 [2]
  EC50: 50 nM

## CC(CO)Cc1cc(Oc2ccc(S(C)(=O)=O)cc2)cc(C(=O)Nc2nccs2)c1 (racemic)
Hexokinase-4 [1]
  EC50: 750 nM
Hexokinase-4 [2]
  EC50: 250 nM
[3]
  logD: 3.4

## CC(CN)Oc1cc(Oc2ccc(S(C)(=O)=O)cc2)cc(C(=O)Nc2nccs2)c1 (racemic)
Hexokinase-4 [1]
  EC50: 1500 nM
Hexokinase-4 [2]
  EC50: 210 nM
[3]
  logD: 1.1
